Converted amounts (≈) assume the structure as drawn.

For series [1], the system named is Plasmodium falciparum. The series is described as follows: Resistance index, ratio of IC50 for chloroquine-resistant synchronized trophozoite stage of Plasmodium falciparum Dd2 to IC50 for chloroquine-sensitive synchronized trophozoite stage of Plasmodium falciparum NF54. Type of series: functional.
Series [2] is described as follows: Kinetic solubility of compound in simulating fasting state biorelevant media at pH 6.5 after 2 hrs by shake flask method. The class given is physicochemical. The settings on record: fasted-state simulating biorelevant medium, read-out: Kinetic_solubility.
The nature of series [3]: n-Octanol-buffer distribution coefficient, log D of the compound at pH 5 incubated for 4 hrs by UV-vis based shake flask method. The class given is physicochemical.
A short description of series [4]: n-Octanol-buffer distribution coefficient, log D of the compound at pH 7.4 […] by HPLC based shake flask method. The class given is physicochemical.
Series [5] has as its system Plasmodium falciparum. The experiment in a line: Antiplasmodial activity against chloroquine-sensitive synchronized trophozoite stage of Plasmodium falciparum NF54 after 48 hrs by NBT dye based LDH assay. The class given is functional. The settings on record: NF54, 48 h.
The subject of series [6] is Plasmodium falciparum. The experiment in a line: Antiplasmodial activity against chloroquine-resistant synchronized trophozoite stage of Plasmodium falciparum Dd2 after 48 hrs by NBT dye based LDH assay. Type of series: functional. The settings on record: Dd2, 48 h.
Series [7] has as its system Plasmodium falciparum. The experiment in a line: Antiplasmodial activity against chloroquine-resistant synchronized trophozoite stage of Plasmodium falciparum 7G8 after 48 hrs by NBT dye based LDH assay. The settings on record: 7G8, 48 h. The class given is functional.
The next series has as its system CHO. The series is described as follows: Cytotoxicity against CHO cells by MTT assay. Type of series: cell-based. The settings on record: Cricetulus griseus. Summed up:
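MTT assay on CHO cells. DMSO stock diluted in complete medium; 10-fold serial dilutions, 6 concentrations from 100 to 0.001 μg/mL; emetine reference; triplicate on each occasion. IC50 from non-linear fit of full dose-response curves.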

In series [8] the test system is Plasmodium falciparum. The series is described as follows: Resistance index, ratio of IC50 for chloroquine-resistant synchronized trophozoite stage of Plasmodium falciparum 7G8 to IC50 for chloroquine-sensitive synchronized trophozoite stage of Plasmodium falciparum NF54. Type of series: functional.
A short description of series [9]: Selectivity index, ratio of IC50 for CHO cells to IC50 for chloroquine-sensitive synchronized trophozoite stage of Plasmodium falciparum NF54. The class given is toxicity. The settings on record: hamster; read-out: Ratio IC50.
In the next series the test system is Plasmodium berghei. The series is described as follows: Antimalarial activity against chloroquine-sensitive Plasmodium berghei ANKA infected in C57BL/6 mouse assessed as supression of parasitemia at 30 mg/kg, po administered for 4 consecutive days starting at 2 hrs post infection by peter's test relative to control. Type of series: functional. Summed up: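 P. berghei ANKA passaged in C57BL/6 donor; test mice infected ip with 200 μL of 1 × 10⁷ parasitized erythrocytes in PBS. Oral dosing 30 mg/kg at 2 h post-infection, then daily D0–D3; PBS-dosed controls. Parasitemia read on D4 from Giemsa-stained, methanol-fixed tail thin films; suppression relative to control.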

Series [10] in a line: Half life in BALB/c mouse liver microsomes at 1 uM in presence of NADPH by LC-MS/MS analysis. The class given is ADME, microsome. The method, boiled down:
(§1)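 Compound at 1 μM with 0.35 mg/ml male BALB/c mouse liver microsomes, 1 mM NADPH, 100 mM phosphate pH 7.4, 37 °C, 30 min; triplicate. Stopped by ice-cold acetonitrile with carbamazepine internal standard; parent loss by LC-MS/MS (ESI positive, MRM) as % remaining; scan data screened for putative metabolite fragments.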

Series [11] is described as follows: Intrinsic clearance in BALB/c mouse liver microsomes at 1 uM in presence of NADPH by LC-MS/MS analysis. Type of series: ADME, microsome. The conditions noted are these: read-out: CLH. Summed up: as §1
In general terms: Liver microsomes are vesicles of endoplasmic reticulum, rich in cytochrome P450 enzymes.

A short description of series [12]: Metabolic stability in BALB/c mouse liver microsomes assessed as parent compound remaining at 1 uM after 30 mins in presence of NADPH by LC-MS/MS analysis. Type of series: ADME, microsome. The settings on record: read-out: Stability. Summed up: as §1
The subject of series [13] is Plasmodium falciparum. The experiment in a line: Increase in hemoglobin levels in chloroquine-sensitive synchronized ring stage of Plasmodium falciparum NF54 after 32 hrs by flow cytometric analysis. The class given is functional. The method, boiled down: (§2)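 Sorbitol-synchronized (5%) ring-stage cultures exposed to compound at multiples of IC50 for 32 h; trophozoites freed with 0.05% saponin, PBS-washed, counted by hemocytometer and flow cytometry. Hypotonic lysis/sonication, then sequential SDS/pyridine fractionation into hemoglobin, free heme and hemozoin (SDS/NaOH) fractions; each measured by UV-vis as Fe(III) heme-pyridine complex.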
Background: In flow cytometry, cells or beads pass a laser one at a time.

Series [14] concerns Plasmodium falciparum. The experiment in a line: Increase in free heme levels in chloroquine-sensitive synchronized ring stage of Plasmodium falciparum NF54 after 32 hrs by flow cytometric analysis. Type of series: functional. Summed up:
as §2

For series [15], the system named is Plasmodium falciparum. The series is described as follows: Decrease in hemozoine formation in chloroquine-sensitive synchronized ring stage of Plasmodium falciparum NF54 after 32 hrs by flow cytometric analysis. Type of series: functional. The method, boiled down: as §2
Series [16] can be described thus: Inhibition of beta hematin formation by detergent based assay. The method, boiled down:
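β-hematin formation from hematin in 1 M acetate buffer pH 4.9 with NP40 detergent, compound serially diluted from 20 mM DMSO stock; ~5 h at 37 °C. Free heme complexed with pyridine/acetone/HEPES pH 7.4 solution, absorbance at 405 nm; IC50 from dose-response curves.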

Series [17] relates to Liver. The experiment in a line: Drug metabolism in BALB/c mouse liver microsomes assessed as N-dealkylation on tertiary amine at 1 uM in presence of NADPH by mass spectrometric analysis. Type of series: ADME, microsome. The method, boiled down: as §1
In series [18] the test system is Liver. The experiment in a line: Drug metabolism in BALB/c mouse liver microsomes assessed as oxidation of quinoline core or pyridyl ring at 1 uM in presence of NADPH by mass spectrometric analysis. The class given is ADME, microsome. The method, boiled down:
as §1

For series [19], the system named is Liver. The experiment in a line: Drug metabolism in BALB/c mouse liver microsomes assessed as N-dealkylation with oxidative deamination at 1 uM in presence of NADPH by mass spectrometric analysis. Type of series: ADME, microsome. Summed up: as §1
The test system of series [20] is Liver. The series is described as follows: Drug metabolism in BALB/c mouse liver microsomes assessed as aldehyde reduction at 1 uM in presence of NADPH by mass spectrometric analysis. The class given is ADME, microsome. Summed up:
as §1

The subject of series [21] is Liver. The experiment in a line: Drug metabolism in BALB/c mouse liver microsomes assessed as oxidation of aldehyde to carboxylic acid at 1 uM in presence of NADPH by mass spectrometric analysis. The class given is ADME, microsome. The method, boiled down:
as §1

Series [22] addresses Voltage-gated inwardly rectifying potassium channel KCNH2 (Homo sapiens, UniProt Q12809). The experiment in a line: Inhibition of human ERG expressed in CHO cells by automated patch clamp method. Type of series: cell-based. For orientation: In patch-clamp work, channel activity is measured electrically.

Sequence of Voltage-gated inwardly rectifying potassium channel KCNH2 (Q12809 whole entry): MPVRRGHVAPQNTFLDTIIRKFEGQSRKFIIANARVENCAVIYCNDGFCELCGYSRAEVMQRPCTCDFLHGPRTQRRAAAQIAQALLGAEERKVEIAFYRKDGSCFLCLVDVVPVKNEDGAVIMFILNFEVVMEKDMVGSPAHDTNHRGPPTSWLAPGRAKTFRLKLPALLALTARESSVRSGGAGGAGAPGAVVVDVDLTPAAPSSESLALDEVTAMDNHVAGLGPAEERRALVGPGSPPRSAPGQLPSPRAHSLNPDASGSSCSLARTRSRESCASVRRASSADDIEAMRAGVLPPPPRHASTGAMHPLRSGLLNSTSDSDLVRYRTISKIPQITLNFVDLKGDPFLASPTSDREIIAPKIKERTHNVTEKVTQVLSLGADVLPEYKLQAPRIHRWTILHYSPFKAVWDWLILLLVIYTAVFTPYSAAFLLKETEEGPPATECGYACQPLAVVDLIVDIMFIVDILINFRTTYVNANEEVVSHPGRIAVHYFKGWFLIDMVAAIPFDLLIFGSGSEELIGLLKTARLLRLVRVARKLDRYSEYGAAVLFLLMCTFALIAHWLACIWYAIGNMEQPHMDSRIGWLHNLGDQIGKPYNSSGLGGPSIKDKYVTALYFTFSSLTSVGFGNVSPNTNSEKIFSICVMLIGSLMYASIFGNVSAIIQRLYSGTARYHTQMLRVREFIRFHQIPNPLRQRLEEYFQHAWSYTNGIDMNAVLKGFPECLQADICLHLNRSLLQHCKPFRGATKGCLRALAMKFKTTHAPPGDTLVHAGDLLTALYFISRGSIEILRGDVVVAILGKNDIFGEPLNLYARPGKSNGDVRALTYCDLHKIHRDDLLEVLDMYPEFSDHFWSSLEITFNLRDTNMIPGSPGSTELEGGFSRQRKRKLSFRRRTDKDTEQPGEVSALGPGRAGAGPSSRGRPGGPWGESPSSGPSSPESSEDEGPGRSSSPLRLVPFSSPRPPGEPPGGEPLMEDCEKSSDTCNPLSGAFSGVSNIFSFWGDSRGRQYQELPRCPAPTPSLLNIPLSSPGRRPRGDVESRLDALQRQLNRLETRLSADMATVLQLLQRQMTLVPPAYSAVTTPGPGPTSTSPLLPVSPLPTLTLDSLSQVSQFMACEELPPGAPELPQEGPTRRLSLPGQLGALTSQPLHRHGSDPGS

For orientation: logD means lipophilicity at a set pH, counting ionised and neutral species. What is called IC50 is the concentration that inhibits the measured activity by half. Low readings indicate greater potency, high ones weaker potency. One may read the half-life as the time in which the quantity being followed falls by half. Regarding `CN(Cc1ccccn1)Cc1ccccc1CNc1ccnc2cc(Cl)ccc12`, the “Ratio IC50” value amounted to 2.5 in the series with Plasmodium falciparum [1] and 3.4 in the series with Plasmodium falciparum [8]. Also, in [2], the solubility kinetic at 2 h is 165 µM (≈ 66.4 µg/mL). In series [3], this compound returned a logD at 4 h of 0.9. The compound further had a logD in [4] of 3.79. The concentration for half-maximal inhibition (IC50) in the series with Plasmodium falciparum [5] is 54.4 nM; with Plasmodium falciparum [6], 137 nM; in the series with Plasmodium falciparum [7] it was 184 nM; in the series with CHO it was 40200 nM; in [16], 17900 nM; in [22] it was 870 nM. Besides, the selectivity ratio in series [9] is 740. The Activity in the series with Plasmodium berghei was 82.4%; in the series with Plasmodium falciparum [13] it was “Dose-dependent effect”; in the series on Plasmodium falciparum [14], “Dose-dependent effect”; in the series on Plasmodium falciparum [15], “Dose-dependent effect”. For the same compound, the half-life at 1 µM in series [10] was found to be 5.49 min. For the same compound, the CLint scaled at 1 µM in series [11] is 1220 mL/min/kg. For the same compound, the remaining at 0.5 h, 1 µM in series [12] came to 2.32%. Moreover, the Drug metabolism entry with Liver [17], in the series with Liver [18], in the series on Liver [19], in the series with Liver [20] and with Liver [21] was “Metabolite_Detected” each time.

On to `CN(Cc1ccc(CNc2ccnc3cc(C#N)ccc23)cc1)Cc1ccccn1`, for which the “Ratio IC50” value came out at 1.9 in the series on Plasmodium falciparum [1] and 1.8 with Plasmodium falciparum [8]. Further, in series [2], the solubility kinetic at 2 h is 144 µM (≈ 56.5 µg/mL). Moreover, the logD at 4 h in [3] came out at 1. In [4], this compound gave a pH-dependent lipophilicity (logD) of 2.84. Moreover, the IC50 in the series with Plasmodium falciparum [5] came out at 76.4 nM; with Plasmodium falciparum [6] it was 146 nM; in the series on Plasmodium falciparum [7], 134 nM; with CHO, 11200 nM; in series [16] it was 24800 nM. The selectivity ratio in series [9] is 146. For the same compound, the Activity in the series on Plasmodium berghei was 98%; with Plasmodium falciparum [13] it was “Dose-dependent effect”; in the series on Plasmodium falciparum [14], “Dose-dependent effect”; with Plasmodium falciparum [15] it was “Dose-dependent effect”. For the same compound, the half-life at 1 µM in series [10] worked out at 6.22 min. In addition, the CLint scaled at 1 µM in series [11] was 1100 mL/min/kg. In [12], the remaining at 0.5 h, 1 µM is 3.63%. For the same compound, the Drug metabolism result in the series with Liver [17], in the series with Liver [18], in the series with Liver [19], with Liver [20] and in the series on Liver [21] was “Metabolite_Detected” throughout.
